Laboratory results reported in ChEMBL document CHEMBL1127053, “3,4-Dimethyl-4-(3-hydroxyphenyl)piperidines: opioid antagonists with potent anorectant activity” (J Med Chem, 1993).

Legend:
[1] = biological target: Muscarinic acetylcholine receptor; experiment: Tested for affinity against muscarinic acetylcholine using [3H]quinuclidinyl benzylate in rat brain; format: tissue-based
How it was run: (§1)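 Radioligand binding in cortical membranes from male Sprague-Dawley rats (110-150 g). Ligands: [3H]serotonin for 5-HT1, [3H]QNB for muscarinic, [3H]WB4101 for α1, [3H]clonidine for α2, [3H]dihydroalprenolol for β-adrenergic.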

[2] = biological target: Adrenergic receptor beta (Rattus norvegicus, UniProt P18090+P10608+P26255); experiment: Tested for affinity against beta-adrenergic using [3H]dihydroalprenolol in rat brain; format: tissue-based; how it was run: as §1
[3] = Tested for affinity against phencyclidine using [3H]phencyclidine in rat brain; format: tissue-based
[4] = biological target: Dopamine receptor; experiment: Tested for affinity against dopamine autoreceptor using [3H]apomorphine in rat brain; format: tissue-based
[5] = test system: Rattus norvegicus; experiment: Tested for concentration required to reduce the food consumption by 20 % subcutaneously; format: functional; details: Rattus norvegicus, sc; read-out: ED50
How it was run: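 Obese Zucker rats, 3-4 months old, trained to eat only 8 am-4 pm. Groups of 4 (2 male, 2 female), with one saline control group daily. Compound in saline with 10% DMSO, given sc on 3 consecutive days, typical doses 5.0-0.08 mg/kg (0.02-20 in some cases). Intake measured over the first 4 h. ED20 from regression of the linear portion of the dose-response curve.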

[6] = biological target: Delta-type opioid receptor (Rattus norvegicus, UniProt P33533); experiment: Binding affinity towards delta-opioid receptor by displacement of [3H]DADL in rat brain homogenates; format: tissue-based
Sequence of Delta-type opioid receptor (P33533 whole entry): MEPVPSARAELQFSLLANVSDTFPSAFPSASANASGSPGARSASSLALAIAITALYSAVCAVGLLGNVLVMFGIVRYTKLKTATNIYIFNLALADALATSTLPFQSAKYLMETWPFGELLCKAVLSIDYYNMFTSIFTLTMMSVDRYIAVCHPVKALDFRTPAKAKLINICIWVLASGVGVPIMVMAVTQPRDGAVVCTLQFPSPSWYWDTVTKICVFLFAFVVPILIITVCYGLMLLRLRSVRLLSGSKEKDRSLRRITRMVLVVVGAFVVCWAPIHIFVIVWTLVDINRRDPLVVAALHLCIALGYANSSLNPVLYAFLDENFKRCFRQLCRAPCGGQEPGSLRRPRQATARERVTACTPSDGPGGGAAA
How it was run: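 Radioligand displacement. Kappa: [3H]EKC, guinea pig cortex, with fentanyl and DADL added to block mu/delta binding. Delta: [3H]DADL, rat brain homogenate.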

[7] = biological target: Mu-type opioid receptor (Mus musculus) (UniProt P42866); experiment: Antagonistic activity towards morphine induced mu-opioid receptor by mouse writhing assay at 1.25 mg/kg subcutaneously; format: functional, organism-based; set-up: dose 1.25 mg/kg
Sequence of Mu-type opioid receptor (Mus musculus) (P42866 whole entry): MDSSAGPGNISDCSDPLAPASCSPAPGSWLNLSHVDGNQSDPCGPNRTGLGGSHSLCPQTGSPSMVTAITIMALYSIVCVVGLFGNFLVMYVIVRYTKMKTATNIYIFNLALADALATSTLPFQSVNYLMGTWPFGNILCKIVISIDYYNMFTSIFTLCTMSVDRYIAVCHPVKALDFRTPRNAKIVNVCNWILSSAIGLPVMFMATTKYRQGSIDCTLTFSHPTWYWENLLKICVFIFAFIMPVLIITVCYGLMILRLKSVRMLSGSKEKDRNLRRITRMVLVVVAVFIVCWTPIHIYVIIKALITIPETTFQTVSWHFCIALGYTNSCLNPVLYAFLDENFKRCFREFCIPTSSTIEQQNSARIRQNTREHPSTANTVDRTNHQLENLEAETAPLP
How it was run: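 Mouse acetic acid writhing: 0.6% acetic acid ip, writhes counted for 10 min starting 5 min after injection. Agonist (morphine 1.25 mg/kg or U50,488 2.5 mg/kg) and antagonist given sc 20 min before acid. 5 mice/point, ≥5 doses varied 2-fold, each mouse used once. AD50 = antagonist dose reducing agonist-induced writhing inhibition to 50%.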

[8] = biological target: T1, Adrenergic receptor alpha-2 (Rattus norvegicus, UniProt P22086+P19328+P22909); experiment: Tested for affinity against alpha-2-adrenergic using [3H]clonidine in rat brain; format: tissue-based; how it was run: as §1
T1 sequence (P22086 whole entry): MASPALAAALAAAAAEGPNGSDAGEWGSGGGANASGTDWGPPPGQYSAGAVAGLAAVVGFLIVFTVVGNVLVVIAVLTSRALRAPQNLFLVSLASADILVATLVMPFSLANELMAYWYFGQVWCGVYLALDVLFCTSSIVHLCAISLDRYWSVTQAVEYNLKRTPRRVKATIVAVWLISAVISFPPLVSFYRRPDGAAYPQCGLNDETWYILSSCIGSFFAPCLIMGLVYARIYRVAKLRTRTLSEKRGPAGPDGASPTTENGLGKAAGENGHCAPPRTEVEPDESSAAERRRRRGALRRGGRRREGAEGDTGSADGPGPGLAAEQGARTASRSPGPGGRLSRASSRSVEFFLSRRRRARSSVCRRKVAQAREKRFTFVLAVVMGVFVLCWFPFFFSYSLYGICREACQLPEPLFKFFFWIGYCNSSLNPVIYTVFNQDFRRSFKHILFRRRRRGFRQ
T1 sequence (P19328 whole entry): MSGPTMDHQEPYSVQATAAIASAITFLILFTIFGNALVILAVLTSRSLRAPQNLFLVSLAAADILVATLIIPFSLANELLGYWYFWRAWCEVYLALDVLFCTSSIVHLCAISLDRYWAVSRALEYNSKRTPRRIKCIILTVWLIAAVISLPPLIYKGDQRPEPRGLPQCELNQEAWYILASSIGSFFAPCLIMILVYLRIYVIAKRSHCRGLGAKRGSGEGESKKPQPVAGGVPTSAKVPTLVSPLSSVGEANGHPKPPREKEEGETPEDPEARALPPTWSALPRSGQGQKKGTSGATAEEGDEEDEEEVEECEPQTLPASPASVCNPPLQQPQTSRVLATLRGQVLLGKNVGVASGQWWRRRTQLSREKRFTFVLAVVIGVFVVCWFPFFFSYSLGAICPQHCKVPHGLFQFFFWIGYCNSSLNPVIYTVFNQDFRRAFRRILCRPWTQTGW
T1 sequence (P22909 whole entry): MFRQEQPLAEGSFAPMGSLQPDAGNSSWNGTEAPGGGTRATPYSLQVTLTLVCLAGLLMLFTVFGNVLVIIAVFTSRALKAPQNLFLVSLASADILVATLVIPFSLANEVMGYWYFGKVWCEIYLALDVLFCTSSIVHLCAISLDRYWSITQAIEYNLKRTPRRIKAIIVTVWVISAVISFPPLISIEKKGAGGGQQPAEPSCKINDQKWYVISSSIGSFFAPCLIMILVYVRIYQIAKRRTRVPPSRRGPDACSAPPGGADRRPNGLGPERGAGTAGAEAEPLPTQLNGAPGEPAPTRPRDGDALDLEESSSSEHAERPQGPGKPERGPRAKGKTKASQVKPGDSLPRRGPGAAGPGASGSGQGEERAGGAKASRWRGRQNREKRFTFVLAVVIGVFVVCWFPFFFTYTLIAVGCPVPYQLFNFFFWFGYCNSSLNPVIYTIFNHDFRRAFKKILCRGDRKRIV

[9] = biological target: Mu-type opioid receptor (Cavia porcellus) (UniProt P97266); details: Ileum, 2 nM
Sequence of Mu-type opioid receptor (Cavia porcellus) (P97266 whole entry): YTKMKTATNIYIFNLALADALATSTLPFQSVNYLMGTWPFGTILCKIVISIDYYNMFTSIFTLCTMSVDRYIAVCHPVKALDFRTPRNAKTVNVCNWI

[10] = biological target: Kappa-type opioid receptor (Rattus norvegicus) (UniProt P34975); experiment: Antagonism of bremazocine induced kappa receptor diuresis in rats at a concentration of 0.08 mg/kg subcutaneously; format: functional, organism-based; set-up: dose 0.08 mg/kg
Sequence of Kappa-type opioid receptor (Rattus norvegicus) (P34975 whole entry): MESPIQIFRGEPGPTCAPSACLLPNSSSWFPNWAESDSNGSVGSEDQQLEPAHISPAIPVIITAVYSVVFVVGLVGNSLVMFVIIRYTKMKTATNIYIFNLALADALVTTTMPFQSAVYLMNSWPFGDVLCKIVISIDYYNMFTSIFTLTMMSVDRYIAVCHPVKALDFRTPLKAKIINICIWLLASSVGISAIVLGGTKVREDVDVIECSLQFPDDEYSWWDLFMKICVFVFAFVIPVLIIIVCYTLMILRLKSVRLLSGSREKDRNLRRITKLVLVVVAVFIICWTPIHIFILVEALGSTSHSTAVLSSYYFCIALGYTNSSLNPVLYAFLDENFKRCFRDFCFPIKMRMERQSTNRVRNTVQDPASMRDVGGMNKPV
How it was run: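 Male Long-Evans hooded rats (350-500 g), reused no more than twice weekly. Bremazocine 0.08 mg/kg sc, test antagonist sc on the opposite side without delay. Rats housed in metabolism cages; urine volume recorded at 2 and 5 h. 3 rats/dose, doses varied 2-fold. AD50 = dose reducing cumulative 5-h induced urination by 50%.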

With `C[C@H]1CN(CC[C@H](O)C2CCCCC2)CC[C@@]1(C)c1cccc(O)c1` the IC50 [1] was > 10000 nM, the IC50 [2] was > 5000 nM and the IC50 [3] was > 1000 nM. The IC50 [4] was > 1000 nM, the ED50 [5] was 0.04 mg/kg and the Ki [6] was 5.2 nM. For the same compound, the AD50 [7] was 0.015 mg/kg, the IC50 [8] was > 5000 nM and the Ke [9] was 0.24 nM. It also gave an AD50 [10] of 0.38 mg/kg.
